Results from ChEMBL document CHEMBL3808301, “Bioactive Iridoid Glycosides from the Whole Plants of Rehmannia chingii” (J Nat Prod, 2016).

Experiments:
[1] = Cytotoxicity against human Bel7402 cells by MTT assay; type: functional, cell-based; settings: Bel-7402
[2] = tested on: HT-29; assay: Cytotoxicity against human HT-29 cells by MTT assay; type: functional, cell-based
[3] = Cytotoxicity against human BGC823 cells by MTT assay; type: functional, cell-based; settings: BGC-823
[4] = tested on: A549; assay: Cytotoxicity against human A549 cells by MTT assay; type: functional, cell-based
[5] = tested on: A2780; assay: Cytotoxicity against human A2780 cells by MTT assay; type: functional, cell-based
[6] = tested on: HepG2; assay: Hepatoprotective activity against APAP-induced toxicity in human HepG2 cells assessed as cell survival rate at 10 uM incubated for 48 hrs by MTT assay; type: functional; settings: HepG2, 48 h, read-out: Survival
Method in brief: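 HepG2 cells grown in DMEM with 10% fetal calf serum and penicillin/streptomycin at 37 °C, 5% CO2, then seeded and incubated overnight. Test sample (10 μM) added together with APAP (final 8 mM) for 48 h. MTT at 0.5 mg/mL for 4 h, formazan dissolved in DMSO, absorbance read at 570 nm. Survival given as % of normal cells; bicyclol (10 μM) positive control; n = 3.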

[7] = Cytotoxicity against mouse BV2 cells assessed as cell viability by MTT assay; type: cell-based, BV-2; settings: read-out: Activity
Method in brief: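 Murine microglial BV2 cells under the LPS-activation conditions of the NO assay. Viability read by MTT and expressed as a percentage of the LPS-only treatment group. Means ± SD from three independent experiments.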

[8] = tested on: BV-2; assay: Inhibition of LPS-induced NO production in mouse BV2 cells assessed as reduction in nitrite level pretreated for 24 hrs before LPS treatment for additional 24 hrs by Griess reaction method; type: functional, cell-based
Method in brief: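 BV2 microglia plated and preincubated 24 h, then exposed to LPS 0.3 μg/mL for a further 24 h. Nitrite in the culture supernatant measured by Griess reaction at OD 550 nm against a NaNO2 standard. Curcumin served as positive control. IC50 given as mean ± SD of three independent experiments.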

Row | IC50 [8] [µM] | Structure (SMILES) | IC50 [1] [µM] | IC50 [2] [µM] | IC50 [3] [µM] | IC50 [4] [µM] | IC50 [5] [µM] | viability at 10 µM [6] [%] | viability [7] [%]
1 |  | OC[C@H]1O[C@H](OC[C@H]2O[C@@H](O[C@@H]3OC=C[C@H]4[C@H](O)[C@@H]5O[C@]5(CO)[C@@H]34)[C@H](O)[C@@H](O)[C@@H]2O)[C@H](O)[C@@H](O)[C@H]1O | > 10 | > 10 | > 10 | > 10 | > 10 |  | 
2 |  | OCC1=C[C@@H](O)[C@]2(O[C@@H]3O[C@H](CO)[C@@H](O)[C@H](O)[C@H]3O)C=CO[C@@H](O[C@@H]3O[C@H](CO)[C@@H](O)[C@H](O)[C@H]3O)[C@H]12 | > 10 | > 10 | > 10 | > 10 | > 10 |  | 
3 |  | C[C@]1(O)C[C@@H](O)[C@]2(O)C=CO[C@@H](O[C@@H]3O[C@H](CO)[C@@H](O)[C@H](O)[C@H]3O)[C@@H]21 | > 10 | > 10 | > 10 | > 10 | > 10 |  | 
4 |  | O=C(O[C@H]1[C@@H]2C=CO[C@@H](O[C@@H]3O[C@H](CO)[C@@H](O)[C@H](O)[C@H]3O)[C@@H]2[C@@]2(CO)O[C@@H]12)c1ccc(O)cc1 [CATALPOSIDE] | > 10 | > 10 | > 10 | > 10 | > 10 |  | 
5 |  | OCC1=C[C@@H](O)[C@]2(O[C@@H]3O[C@H](CO)[C@@H](O)[C@H](O)[C@H]3O[C@H]3O[C@@H](CO)[C@H](O)[C@@H](O)[C@@H]3O[C@@H]3O[C@H](CO)[C@@H](O)[C@H](O)[C@H]3O)C=CO[C@@H](O[C@@H]3O[C@H](CO)[C@@H](O)[C@H](O)[C@H]3O)[C@H]12 | > 10 | > 10 | > 10 | > 10 | > 10 | 64 | 
6 |  | CC(/C=C/[C@@]1(O)C(C)(C)CCC[C@@]1(C)O)=C\C(=O)O[C@@H]1C[C@](C)(O)[C@H]2[C@H](O[C@@H]3O[C@H](CO)[C@@H](O)[C@H](O)[C@H]3O)OC=C[C@H]21 [REHMAGLUTOSIDE F] | > 10 | > 10 | > 10 | > 10 | > 10 | 63.4 | 
7 |  | C[C@H]1[C@H]2[C@H](O[C@@H]3O[C@H](COC(=O)/C=C/c4ccccc4)[C@@H](O)[C@H](O)[C@H]3O)OC=C(C(=O)O)[C@H]2C[C@@H]1O | > 10 | > 10 | > 10 | > 10 | > 10 | 65.9 | 
8 |  | OCC1=C[C@@H](O)[C@@H]2C=CO[C@@H](O[C@@H]3O[C@H](CO)[C@@H](O)[C@H](O)[C@H]3O)[C@H]12 [AUCUBIN] | > 10 | > 10 | > 10 | > 10 | > 10 |  | 
9 |  | C[C@]1(O)C[C@@H](O[C@@H]2O[C@H](CO)[C@@H](O)[C@H](O)[C@H]2O)[C@@H]2C=CO[C@@H](O[C@@H]3O[C@H](CO)[C@@H](O)[C@H](O)[C@H]3O)[C@@H]21 | > 10 | > 10 | > 10 | > 10 | > 10 |  | 
10 | 0.52 | COc1cc(/C=C/C(=O)CC(=O)/C=C/c2ccc(O)c(OC)c2)ccc1O [CURCUMIN] |  |  |  |  |  |  | 93.4
11 |  | C[C@]1(O)[C@H](O)C=C2C=CO[C@@H](O[C@@H]3O[C@H](CO)[C@@H](O)[C@H](O)[C@H]3O)[C@@H]21 | > 10 | > 10 | > 10 | > 10 | > 10 |  | 
12 |  | OC[C@H]1O[C@@H](O[C@@H]2OC=C[C@H]3[C@H](O[C@@H]4O[C@H](CO)[C@@H](O)[C@H](O)[C@H]4O)[C@@H]4O[C@]4(CO)[C@@H]23)[C@H](O)[C@@H](O)[C@@H]1O | > 10 | > 10 | > 10 | > 10 | > 10 |  | 
13 |  | C[C@@]1(O)[C@@H]2C(=C[C@H]1O[C@@H]1O[C@H](C(=O)O)[C@@H](O)[C@H](O)[C@H]1O)C=CO[C@H]2O[C@@H]1O[C@H](CO)[C@@H](O)[C@H](O)[C@H]1O | > 10 | > 10 | > 10 | > 10 | > 10 |  | 
14 |  | COC(=O)c1cc(OC)c2c(c1-c1c(CO)cc(OC)c3c1OCO3)OCO2 [BICYCLOL] |  |  |  |  |  | 66.5 | 
15 |  | C[C@]1(O)C[C@@H](O)[C@@H]2C[C@@H](O[C@H]3C[C@@](C)(O)[C@@H]4[C@@H](O[C@H]5O[C@@H](CO)[C@H](O)[C@@H](O)[C@@H]5O)OC=C[C@@H]43)O[C@@H](O[C@H]3O[C@@H](CO)[C@H](O)[C@@H](O)[C@@H]3O)[C@@H]21 | > 10 | > 10 | > 10 | > 10 | > 10 |  | 
16 |  | C[C@]1(O)C=CC2=CCO[C@@H](O[C@@H]3O[C@H](CO)[C@@H](O)[C@H](O)[C@H]3O)[C@@H]21 | > 10 | > 10 | > 10 | > 10 | > 10 |  | 
17 |  | CC(/C=C/[C@@]1(O)C(C)(C)CCC[C@@]1(C)O[C@@H]1O[C@H](C)[C@@H](O)[C@H](O)[C@H]1O)=C\C(=O)O[C@@H]1C[C@](C)(O)[C@H]2[C@H](O[C@@H]3O[C@H](CO)[C@@H](O)[C@H](O)[C@H]3O)OC=C[C@H]21 | > 10 | > 10 | > 10 | > 10 | > 10 |  | 
18 |  | OCC1=C[C@@H](O)[C@]2(O[C@@H]3O[C@H](CO)[C@@H](O)[C@H](O)[C@H]3O[C@H]3O[C@@H](CO)[C@H](O)[C@@H](O)[C@@H]3O)C=CO[C@@H](O[C@@H]3O[C@H](CO)[C@@H](O)[C@H](O)[C@H]3O)[C@H]12 | > 10 | > 10 | > 10 | > 10 | > 10 |  | 
19 |  | C[C@]1(O)C[C@@H](O)[C@@H]2C=CO[C@@H](O[C@@H]3O[C@H](CO)[C@@H](O)[C@H](O[C@@H]4C[C@@H]5[C@H]([C@H](O[C@@H]6O[C@H](CO)[C@@H](O)[C@H](O)[C@H]6O)O4)[C@@](C)(O)C[C@H]5O)[C@H]3O)[C@@H]21 | > 10 | > 10 | > 10 | > 10 | > 10 |  | 
20 |  | C[C@]1(O)C[C@@H](O)[C@@H]2C=CO[C@@H](O[C@@H]3O[C@H](CO)[C@@H](O)[C@H](O)[C@H]3O)[C@@H]21 | > 10 | > 10 | > 10 | > 10 | > 10 | 69.9 | 
21 |  | C[C@]1(O)C[C@@H](O)[C@@H]2C[C@H](O[C@H]3C[C@@](C)(O)[C@@H]4[C@@H](O[C@H]5O[C@@H](CO)[C@H](O)[C@@H](O)[C@@H]5O)OC=C[C@@H]43)O[C@@H](O[C@H]3O[C@@H](CO)[C@H](O)[C@@H](O)[C@@H]3O)[C@@H]21 | > 10 | > 10 | > 10 | > 10 | > 10 |  | 
22 |  | COc1cc(/C=C/C(=O)O[C@H]2[C@@H]3C=CO[C@@H](O[C@@H]4O[C@H](CO)[C@@H](O)[C@H](O)[C@H]4O)[C@@H]3[C@@]3(CO)O[C@@H]23)ccc1O | > 10 | > 10 | > 10 | > 10 | > 10 |  | 
23 |  | C[C@]1(O)CCC2=CCO[C@@H](O[C@@H]3O[C@H](CO)[C@@H](O)[C@H](O)[C@H]3O)[C@@H]21 | > 10 | > 10 | > 10 | > 10 | > 10 |  | 
24 | 2.5 | CC(/C=C/[C@@]1(O)C(C)(C)CCC[C@@]1(C)O)=C\C(=O)O[C@H]1[C@H](O[C@@H]2OC=C[C@H]3[C@H](O)[C@@H]4O[C@]4(CO)[C@@H]23)O[C@H](CO)[C@@H](O)[C@@H]1O | > 10 | > 10 | > 10 | > 10 | > 10 |  | 91.7

Row | Structure (SMILES) | IC50 [8] [µM] | IC50 [1] [µM] | IC50 [2] [µM] | IC50 [3] [µM] | IC50 [4] [µM] | IC50 [5] [µM] | viability at 10 µM [6] [%] | viability [7] [%]
25 | OC[C@H]1O[C@@H](O[C@@H]2OC=C[C@H]3[C@H](O)[C@@H]4O[C@]4(CO)[C@@H]23)[C@H](O)[C@@H](O)[C@@H]1O [CATALPOL] | 7.3 | > 10 | > 10 | > 10 | > 10 | > 10 | 69.1 | 86.1
